The results in this text go back to ChEMBL document CHEMBL2407028, “Discovery of novel oxazolidinedione derivatives as potent and selective mineralocorticoid receptor antagonists” (Bioorg Med Chem Lett, 2013).

SMILES strings stand for the structures.

The nature of data set [1]: Oral bioavailability in rat at 1 mg/kg. In kind it is ADME, organism-based. To be noted: in vivo. The procedure, abridged: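 Rats dosed at 1 mg/kg iv (n = 2) or 1 mg/kg po (n = 3), formulated at 1 mg/mL in PEG 200:water (70:30). Blood concentrations measured by LC/MS/MS after protein precipitation with acetonitrile.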
Data set [2] addresses T1, Progesterone receptor (Homo sapiens, UniProt P06401).
T1 sequence (P06401 whole entry): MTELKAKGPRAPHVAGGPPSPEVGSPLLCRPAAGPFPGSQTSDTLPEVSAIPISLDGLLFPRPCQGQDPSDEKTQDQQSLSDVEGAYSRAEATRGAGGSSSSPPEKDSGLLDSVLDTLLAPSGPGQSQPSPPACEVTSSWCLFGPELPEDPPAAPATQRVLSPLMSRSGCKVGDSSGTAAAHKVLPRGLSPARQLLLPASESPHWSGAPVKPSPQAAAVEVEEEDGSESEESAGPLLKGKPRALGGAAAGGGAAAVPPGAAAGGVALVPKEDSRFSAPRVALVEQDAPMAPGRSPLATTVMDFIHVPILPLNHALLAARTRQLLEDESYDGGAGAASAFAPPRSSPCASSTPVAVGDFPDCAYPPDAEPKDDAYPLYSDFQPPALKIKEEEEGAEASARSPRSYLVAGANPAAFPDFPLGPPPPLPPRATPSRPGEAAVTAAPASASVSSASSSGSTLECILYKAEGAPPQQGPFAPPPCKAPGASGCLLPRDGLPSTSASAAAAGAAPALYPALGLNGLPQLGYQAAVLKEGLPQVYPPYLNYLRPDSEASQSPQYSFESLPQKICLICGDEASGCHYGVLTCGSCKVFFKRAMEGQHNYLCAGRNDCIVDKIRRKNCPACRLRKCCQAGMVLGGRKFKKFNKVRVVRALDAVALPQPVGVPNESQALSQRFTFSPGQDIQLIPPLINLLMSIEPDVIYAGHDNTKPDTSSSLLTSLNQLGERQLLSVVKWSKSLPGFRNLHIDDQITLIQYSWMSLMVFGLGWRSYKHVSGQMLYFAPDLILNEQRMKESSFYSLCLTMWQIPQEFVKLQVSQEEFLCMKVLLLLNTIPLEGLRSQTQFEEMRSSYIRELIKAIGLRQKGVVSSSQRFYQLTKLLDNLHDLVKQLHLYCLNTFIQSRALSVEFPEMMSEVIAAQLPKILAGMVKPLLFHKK
As to the kind of experiment: Antagonist activity at progesterone receptor beta (unknown origin) by NH Pro assay.

Data set [3] deals with T1, Progesterone receptor. As to the kind of experiment: Agonist activity at progesterone receptor beta (unknown origin) by NH Pro assay.
Another data set concerns the target Estrogen receptor beta (Homo sapiens, UniProt Q92731). As to the kind of experiment: Agonist activity at estrogen receptor beta (unknown origin) by NH Pro assay.
Another data set has as its target T2, Androgen receptor (Homo sapiens, UniProt P10275).
T2 sequence (P10275 whole entry): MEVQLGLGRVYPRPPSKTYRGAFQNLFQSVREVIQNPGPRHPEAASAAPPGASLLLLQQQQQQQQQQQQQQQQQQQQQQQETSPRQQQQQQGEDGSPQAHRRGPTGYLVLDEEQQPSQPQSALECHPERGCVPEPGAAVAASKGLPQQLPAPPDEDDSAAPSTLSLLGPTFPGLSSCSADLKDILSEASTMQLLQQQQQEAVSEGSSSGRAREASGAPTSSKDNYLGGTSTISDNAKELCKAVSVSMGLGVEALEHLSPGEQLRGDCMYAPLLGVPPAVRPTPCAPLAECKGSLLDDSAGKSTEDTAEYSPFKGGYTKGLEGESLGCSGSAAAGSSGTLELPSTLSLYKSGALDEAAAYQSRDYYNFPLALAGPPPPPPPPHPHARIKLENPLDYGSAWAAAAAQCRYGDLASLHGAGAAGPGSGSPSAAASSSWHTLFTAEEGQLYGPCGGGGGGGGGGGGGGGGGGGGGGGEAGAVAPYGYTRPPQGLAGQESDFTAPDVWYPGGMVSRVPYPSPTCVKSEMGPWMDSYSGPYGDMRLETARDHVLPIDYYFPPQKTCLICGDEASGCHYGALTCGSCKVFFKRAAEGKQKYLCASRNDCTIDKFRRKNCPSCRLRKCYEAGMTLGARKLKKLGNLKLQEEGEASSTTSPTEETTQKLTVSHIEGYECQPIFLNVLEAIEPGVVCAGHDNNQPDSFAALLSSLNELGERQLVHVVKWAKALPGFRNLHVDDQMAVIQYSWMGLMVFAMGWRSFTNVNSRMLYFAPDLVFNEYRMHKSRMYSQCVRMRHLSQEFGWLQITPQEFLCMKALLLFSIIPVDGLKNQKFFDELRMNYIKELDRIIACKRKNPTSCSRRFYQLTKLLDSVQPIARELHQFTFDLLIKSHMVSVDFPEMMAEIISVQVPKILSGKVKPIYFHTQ
Briefly: Antagonist activity at androgen receptor (unknown origin) by NH Pro assay.

Data set [4] deals with T3, Mineralocorticoid receptor (Homo sapiens, UniProt P08235).
T3 sequence (P08235 whole entry): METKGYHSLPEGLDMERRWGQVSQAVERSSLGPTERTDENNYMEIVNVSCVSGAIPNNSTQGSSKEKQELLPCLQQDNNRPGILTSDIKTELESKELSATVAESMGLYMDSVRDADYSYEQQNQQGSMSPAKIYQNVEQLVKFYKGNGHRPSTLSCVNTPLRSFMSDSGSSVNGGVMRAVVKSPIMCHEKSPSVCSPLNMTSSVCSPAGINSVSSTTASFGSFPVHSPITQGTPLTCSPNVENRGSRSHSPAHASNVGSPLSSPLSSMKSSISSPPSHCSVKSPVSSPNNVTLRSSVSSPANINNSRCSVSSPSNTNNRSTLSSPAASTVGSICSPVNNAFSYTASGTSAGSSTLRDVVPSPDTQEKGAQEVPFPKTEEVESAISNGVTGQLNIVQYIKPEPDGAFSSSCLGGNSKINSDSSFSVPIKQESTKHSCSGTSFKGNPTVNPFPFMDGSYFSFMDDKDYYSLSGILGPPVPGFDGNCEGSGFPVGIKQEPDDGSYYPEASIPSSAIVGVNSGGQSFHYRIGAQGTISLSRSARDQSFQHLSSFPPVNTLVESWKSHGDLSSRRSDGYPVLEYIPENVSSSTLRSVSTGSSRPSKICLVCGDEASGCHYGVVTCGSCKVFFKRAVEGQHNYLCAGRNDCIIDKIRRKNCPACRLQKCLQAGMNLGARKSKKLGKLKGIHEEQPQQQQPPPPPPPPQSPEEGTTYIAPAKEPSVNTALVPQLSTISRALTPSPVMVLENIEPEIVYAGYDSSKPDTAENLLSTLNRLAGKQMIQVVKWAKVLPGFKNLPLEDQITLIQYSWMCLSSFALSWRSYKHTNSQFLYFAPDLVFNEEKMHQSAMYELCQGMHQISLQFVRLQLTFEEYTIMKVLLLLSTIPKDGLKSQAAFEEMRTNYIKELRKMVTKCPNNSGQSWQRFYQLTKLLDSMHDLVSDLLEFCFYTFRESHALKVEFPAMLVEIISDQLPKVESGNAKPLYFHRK
As to the kind of experiment: Antagonist activity at human mineralocorticoid receptor assessed as inhibition of binding to coactivator peptide by NH Pro assay.

The bioavailability is dose-corrected exposure relative to a reference, in per cent. Low values mean little systemic uptake, high ones much systemic uptake. What is called IC50 is the concentration at which inhibition is half-maximal. In general, EC50 refers to the concentration at which the effect is half-maximal. Lower therefore signals higher potency in that assay.

Sequence of Estrogen receptor beta (Q92731 whole entry): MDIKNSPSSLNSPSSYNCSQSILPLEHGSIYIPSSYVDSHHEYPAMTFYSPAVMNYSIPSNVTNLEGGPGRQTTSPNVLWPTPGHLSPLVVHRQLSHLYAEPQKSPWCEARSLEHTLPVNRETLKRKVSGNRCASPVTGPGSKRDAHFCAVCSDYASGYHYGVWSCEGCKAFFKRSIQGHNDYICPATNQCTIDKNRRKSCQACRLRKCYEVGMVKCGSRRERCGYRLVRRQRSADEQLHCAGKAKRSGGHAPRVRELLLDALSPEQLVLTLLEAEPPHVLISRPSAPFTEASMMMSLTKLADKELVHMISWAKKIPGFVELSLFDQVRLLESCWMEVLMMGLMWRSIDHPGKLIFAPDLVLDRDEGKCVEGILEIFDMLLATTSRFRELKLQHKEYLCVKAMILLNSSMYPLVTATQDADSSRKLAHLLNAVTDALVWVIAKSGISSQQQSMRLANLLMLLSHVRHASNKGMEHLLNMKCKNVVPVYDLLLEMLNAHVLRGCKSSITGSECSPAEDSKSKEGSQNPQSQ

Compound `COc1cc(CNC(=O)[C@@]2(Cc3ccccc3)OC(=O)N([C@@H]3CCc4ccccc43)C2=O)cc(OC)c1` had a bioavailability in data set [1] of 28%. In addition, the IC50 against Progesterone receptor [2] came to 8.1 µM; on Androgen receptor, 12 µM; in data set [4] it was 0.033 µM. Further, the EC50 at Progesterone receptor [3] and on Estrogen receptor beta was > 20 µM in each case.

`C[C@H](c1ccc(F)cc1)N1C(=O)O[C@](Cc2ccc(F)cc2)(C(=O)NCc2ccc(Cl)c(Cl)c2)C1=O` gave a bioavailability in data set [1] of 63%. The IC50 at Progesterone receptor [2] was 3.6 µM; on Androgen receptor it was > 20 µM; in data set [4], 0.18 µM. In addition, the EC50 on Progesterone receptor [3] and on Estrogen receptor beta was > 20 µM each time.
